SMILES strings stand for the structures.

Usually IC50 stands for the concentration that gives 50% inhibition.

Experiment [1] has as its target T1, Dihydrofolate reductase (Rattus norvegicus, UniProt Q920D2).
T1 sequence (Q920D2 whole entry): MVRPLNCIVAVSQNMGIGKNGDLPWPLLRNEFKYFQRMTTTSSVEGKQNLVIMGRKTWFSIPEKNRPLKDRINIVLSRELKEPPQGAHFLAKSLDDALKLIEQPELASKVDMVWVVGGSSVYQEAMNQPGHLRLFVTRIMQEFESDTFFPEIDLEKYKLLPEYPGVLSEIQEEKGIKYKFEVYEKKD
Description: Inhibitory activity against dihydrofolate reductase DHFR in rat liver.

Experiment [2] has as its target T2, Bifunctional dihydrofolate reductase-thymidylate synthase (Toxoplasma gondii, UniProt Q07422).
T2 sequence (Q07422 whole entry): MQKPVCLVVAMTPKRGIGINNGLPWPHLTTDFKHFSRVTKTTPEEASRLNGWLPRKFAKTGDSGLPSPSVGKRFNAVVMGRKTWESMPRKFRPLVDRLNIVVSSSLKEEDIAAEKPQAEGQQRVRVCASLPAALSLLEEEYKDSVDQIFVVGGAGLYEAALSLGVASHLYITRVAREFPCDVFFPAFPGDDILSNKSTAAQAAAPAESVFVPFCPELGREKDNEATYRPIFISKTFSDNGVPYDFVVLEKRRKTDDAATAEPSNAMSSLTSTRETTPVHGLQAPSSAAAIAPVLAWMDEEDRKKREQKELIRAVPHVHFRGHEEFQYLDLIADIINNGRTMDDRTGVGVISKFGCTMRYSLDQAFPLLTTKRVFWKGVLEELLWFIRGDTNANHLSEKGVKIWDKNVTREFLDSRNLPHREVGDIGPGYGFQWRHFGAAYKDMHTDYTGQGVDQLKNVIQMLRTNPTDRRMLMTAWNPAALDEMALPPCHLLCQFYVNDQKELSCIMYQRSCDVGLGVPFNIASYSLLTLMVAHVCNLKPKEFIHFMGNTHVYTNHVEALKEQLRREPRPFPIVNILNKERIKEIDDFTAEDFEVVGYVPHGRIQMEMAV
The experiment can be described thus: Inhibitory activity against dihydrofolate reductase DHFR in Toxoplasma gondii.

Experiment [3] is described as follows: Inhibition of dihydrofolate reductase DHFR in Pneumocystis carinii. Summed up: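 Spectrophotometric DHFR assay following enzymatic reduction of dihydrofolate to tetrahydrofolate with NADPH cofactor. 1 mL mixture in phosphate buffer (40.7 mM, pH 7.4) containing NADPH (0.117 mM), dihydrofolate (0.092 mM), 2-mercaptoethanol (8.9 mM) and 0.018 units DHFR. IC50 is the drug concentration that halves the reduction rate relative to control.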

For experiment [4], the target named is T3, Dihydrofolate reductase (Mycobacterium avium, UniProt O30463).
T3 sequence (O30463 whole entry): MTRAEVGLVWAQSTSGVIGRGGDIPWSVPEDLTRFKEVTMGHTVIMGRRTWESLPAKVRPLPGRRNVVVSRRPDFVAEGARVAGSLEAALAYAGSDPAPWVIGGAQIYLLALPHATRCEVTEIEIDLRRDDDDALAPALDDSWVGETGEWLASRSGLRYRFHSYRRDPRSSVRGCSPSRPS
The experiment can be described thus: Inhibitory activity against dihydrofolate reductase DHFR in Mycobacterium avium.

Experiment [5] can be described thus: Selectivity ratio of IC50(rat liver)/IC50(Mycobacterium avium).

For `CCc1nc(N)nc(N)c1-c1ccc(Cl)c(/N=N/N(CCO)[C@@H](C)c2ccccc2)c1`, the IC50 in experiment [1] is 6510 nM; in experiment [2] it was 2700 nM; in experiment [3] it was 1260 nM.
As to `CCc1nc(N)nc(N)c1-c1ccc(Cl)c(/N=N/N(CCCO)Cc2ccccc2)c1`, the IC50 in experiment [1] was determined as 7350 nM; in experiment [4] it was 3900 nM; in experiment [2], 2010 nM; in experiment [3], 680 nM. The Selectivity ratio in experiment [5] turned out to be 1.88.
Turning to `CCC(=O)OCCN(Cc1ccccc1)/N=N/c1cc(-c2c(N)nc(N)nc2CC)ccc1Cl`, the figures for the IC50 in experiment [1], in experiment [2] and in experiment [3] were 3300 nM, 700 nM and 1300 nM, respectively.
For the molecule `CCc1nc(N)nc(N)c1-c1ccc(Cl)c(/N=N/N(CCOC(C)=O)Cc2ccccc2Cl)c1`, the IC50 in experiment [1] came to 8400 nM; in experiment [2], 6100 nM; in experiment [3], 4700 nM.
In the case of `CCc1nc(N)nc(N)c1-c1ccc(Cl)c(/N=N/N(CCOC(C)=O)Cc2ccc3ccccc3c2)c1`, the IC50 came to 620 nM in experiment [1], 1050 nM in experiment [2] and 590 nM in experiment [3].
Take `CCc1nc(N)nc(N)c1-c1ccc(Cl)c(/N=N/N(CCOC(C)=O)Cc2ccc(C)cc2)c1`: the IC50 in experiment [1] was 3850 nM; in experiment [4], 4430 nM; in experiment [2], 630 nM; in experiment [3] it was 1700 nM. Moreover, in experiment [5], the Selectivity ratio amounted to 0.87.
Take `CCc1nc(N)nc(N)c1-c1ccc(Cl)c(/N=N/N(CCOC(C)=O)Cc2ccccc2F)c1`: the IC50 was found to be 14900 nM in experiment [1], 7800 nM in experiment [2] and 92000 nM in experiment [3].
For `CCc1nc(N)nc(N)c1-c1ccc(Cl)c(/N=N/N(CCOC(C)=O)Cc2ccc(C(F)(F)F)cc2)c1`, the IC50 in experiment [1] worked out at 6620 nM; in experiment [2], 2540 nM; in experiment [3] it was 1350 nM.
Turning to `CCc1nc(N)nc(N)c1-c1ccc(Cl)c(/N=N/N(CCOC(C)=O)Cc2cccc(C)c2)c1`, the IC50 stood at 5800 nM in experiment [1], 25200 nM in experiment [4], 5390 nM in experiment [2] and 5290 nM in experiment [3]. Besides, in experiment [5], the Selectivity ratio was determined as 0.23.
As to `CCc1nc(N)nc(N)c1-c1ccc(Cl)c(/N=N/N(CCOC(=O)c2ccccc2)Cc2ccccc2)c1`, the IC50 in experiment [1] turned out to be 690 nM; in experiment [2] it was 220 nM; in experiment [3], 850 nM.
Consider `CCc1nc(N)nc(N)c1-c1ccc(Cl)c(/N=N/N(CCOC(C)=O)Cc2cccc3ccccc23)c1`, for which the IC50 in experiment [1] turned out to be 280 nM; in experiment [2], 200 nM; in experiment [3], 53 nM.
As to `CCc1nc(N)nc(N)c1-c1ccc(Cl)c(/N=N/N(CCOC(C)=O)Cc2ccc(Cl)cc2)c1`, the IC50 was 1800 nM in experiment [1], 800 nM in experiment [2] and 940 nM in experiment [3].
The molecule `CCc1nc(N)nc(N)c1-c1ccc(Cl)c(/N=N/N(CCO)Cc2ccccc2)c1` yielded an IC50 in experiment [3] of 260 nM.
As for `CCc1nc(N)nc(N)c1-c1ccc(Cl)c(/N=N/N(CCOC(C)=O)Cc2ccc(OC)cc2)c1`, the IC50 was 2100 nM in experiment [1] and 440 nM in experiment [2].
For `CCc1nc(N)nc(N)c1-c1ccc(Cl)c(/N=N/N(CCOC(=O)C(C)C)Cc2ccccc2)c1`, the IC50 was determined as 3700 nM in experiment [1], 660 nM in experiment [2] and 1200 nM in experiment [3].
Turning to `CCc1nc(N)nc(N)c1-c1ccc(Cl)c(/N=N/N(CCOC(C)=O)Cc2cc(OC)c(OC)c(OC)c2)c1`, the figures for the IC50 in experiment [1], in experiment [2] and in experiment [3] were 450 nM, 70 nM and 1500 nM, respectively.
The corresponding values for `CCc1nc(N)nc(N)c1-c1ccc(Cl)c(/N=N/N(CCOC(C)=O)Cc2ccc(OC)c(OC)c2)c1` are 390 nM, 80 nM and 1400 nM.
`CCc1nc(N)nc(N)c1-c1ccc(Cl)c(/N=N/N(CCO)[C@H](C)c2ccccc2)c1`: the IC50 in experiment [1] is 6440 nM; in experiment [2], 1470 nM; in experiment [3] it was 1090 nM.
Turning to `CCc1nc(N)nc(N)c1-c1ccc(Cl)c(/N=N/N(CCO)CCc2ccccc2)c1`, the IC50 came out at 4670 nM in experiment [1], 5420 nM in experiment [4], 1790 nM in experiment [2] and 480 nM in experiment [3]. The Selectivity ratio in experiment [5] was determined as 0.86.
The molecule `CCc1nc(N)nc(N)c1-c1ccc(Cl)c(/N=N/N(C)C)c1` gave an IC50 in experiment [3] of 2800 nM.
`CCc1nc(N)nc(N)c1-c1ccc(Cl)c(/N=N/N(CCOC(C)=O)Cc2cccc(F)c2)c1`: the IC50 is 3870 nM in experiment [1], 4070 nM in experiment [4], 1250 nM in experiment [2] and 2220 nM in experiment [3]. For the same molecule, the Selectivity ratio in experiment [5] amounted to 0.95.
Consider `CCc1nc(N)nc(N)c1-c1ccc(Cl)c(/N=N/N(CCOC(C)=O)Cc2ccc([N+](=O)[O-])cc2)c1`, for which the IC50 was 3330 nM in experiment [1], 5340 nM in experiment [4], 850 nM in experiment [2] and 1210 nM in experiment [3]. Also, the Selectivity ratio in experiment [5] came out at 0.62.
`CCc1nc(N)nc(N)c1-c1ccc(Cl)c(/N=N/N(CCOC(C)=O)Cc2ccccc2C)c1`: the half-inhibitory concentration (IC50) in experiment [1] stood at 11200 nM; in experiment [4], 24500 nM; in experiment [2], 830 nM; in experiment [3], 11100 nM.
For the molecule `CCc1nc(N)nc(N)c1-c1ccc(Cl)c(/N=N/N(CCOC(C)=O)Cc2cc(OC)cc(OC)c2)c1`, the IC50 in experiment [1] came out at 845 nM; in experiment [4], 4360 nM; in experiment [2] it was 378 nM; in experiment [3] it was 860 nM. In experiment [5], the Selectivity ratio was found to be 0.19.
For `CCc1nc(N)nc(N)c1-c1ccc(Cl)c(/N=N/N(CCOC(C)=O)Cc2ccncc2)c1`, the IC50 in experiment [1] worked out at 6190 nM; in experiment [4], 2030 nM; in experiment [2], 640 nM; in experiment [3], 3460 nM. In addition, the Selectivity ratio in experiment [5] is 3.05.
Take `CCc1nc(N)nc(N)c1-c1ccc(Cl)c(/N=N/N(CCOC(C)=O)Cc2ccc(F)cc2)c1`: the IC50 in experiment [1] came out at 3830 nM; in experiment [4], 7460 nM; in experiment [2] it was 4400 nM; in experiment [3] it was 1910 nM. Moreover, the Selectivity ratio in experiment [5] was determined as 0.51.
With `CCc1nc(N)nc(N)c1-c1ccc(Cl)c(/N=N/N(CCOC(C)=O)Cc2cccc([N+](=O)[O-])c2)c1`, the concentration for half-maximal inhibition (IC50) came out at 1610 nM in experiment [1], 3690 nM in experiment [4], 830 nM in experiment [2] and 1300 nM in experiment [3]. Moreover, in experiment [5], the Selectivity ratio was 0.44.
Consider `CCc1nc(N)nc(N)c1-c1ccc(Cl)c(/N=N/N(CCOC(C)=O)Cc2cccc(Cl)c2)c1`, for which the IC50 in experiment [1] was found to be 1290 nM; in experiment [2], 1160 nM; in experiment [3], 580 nM.
With `CCc1nc(N)nc(N)c1-c1ccc(Cl)cc1` [PYRIMETHAMINE], the midpoint of inhibition in experiment [3], the IC50, lay at 3650 nM.

(Values after ChEMBL document CHEMBL1134547 (J Med Chem, 2001).)
